# Reference: ChEMBL document CHEMBL2176900, “Design and synthesis of a novel series of bicyclic heterocycles as potent γ-secretase modulators” (J Med Chem, 2012)
# How the values were obtained:
# Rattus norvegicus [1] = experiment: Antialzheimer activity in Sprague-Dawley rat assessed as amyloid beta 37 level in brain at 10 mg/kg, po at 25 hrs by ELISA relative to control; type: functional
# Procedure, shortened: (§1)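 Male Sprague-Dawley rats (180-220 g), fasted overnight, were given 10 mg/kg by gastric intubation as a 5 mg/mL suspension in 0.5% methocellulose. At 2, 4, 7 and 25 h, 50 μL CSF was taken from the cisterna magna under isoflurane, then brain was collected. Aβ37/38/40/42 were measured by MesoScale Discovery sandwich immunoassays. Results are mean % change versus T = 0 h, n = 5.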
# Rattus norvegicus [2] = experiment: Antialzheimer activity in Sprague-Dawley rat assessed as amyloid beta 37 level in CSF at 10 mg/kg, po at 7 hrs by ELISA relative to control; type: functional; procedure, shortened: as §1
# Mus musculus [3] = experiment: Inhibition of gamma-secretase in CD1 mouse assessed as total amyloid beta level in brain at 30 mg/kg, po at 24 hrs by ELISA relative to control; type: functional; set-up: scale not given: the % may be the effect or the level left
# Procedure, shortened: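 Fasted male CD1 SPF mice were dosed orally at 10 or 30 mg/kg in 20% Captisol. Right hemisphere was homogenized in 0.4% DEA/50 mM NaCl and the high-speed supernatant neutralized. Aβtotal ELISA used N-terminal JRF/rAβ/2 capture, biotinylated 4G8 and streptavidin-peroxidase, then a fluorogenic substrate (ex 320/em 420 nm). Standards spanned 10000–0.3 pg/mL. Values are % change vs T = 0 h, n = 4.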
# Mus musculus [4] = experiment: Antialzheimer activity in CD1 mouse assessed as amyloid beta 42 level in brain at 10 mg/kg, po at 8 hrs by ELISA relative to control; type: functional
# Procedure, shortened: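 Male CD1 SPF mice, fasted overnight, got a single oral dose of 10 or 30 mg/kg. At each time point the right brain hemisphere was homogenized in 0.4% DEA/50 mM NaCl with protease inhibitors and spun at 221300g for 50 min. The supernatant was neutralized with Tris-HCl pH 6.8. Aβ38 or Aβ42 was read by sandwich ELISA with a fluorogenic peroxidase substrate (ex 320/em 420 nm). Results are mean % change versus T = 0 h, n = 4.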
# [5] = Fraction unbound in human plasma; type: ADME, cell-free
# [6] = Drug metabolism in rat liver microsomes at 1 uM after 15 mins by ion-trap mass spectrophotometry; type: ADME, Microsome; conditions: read-out: Drug metabolism
# Liver microsomes = experiment: Drug metabolism in human liver microsome assessed as reactive metabolite formation by cyanide-trapping assay; type: ADME
# [7] = Drug uptake in Sprague-Dawley rat brain at 10 mg/kg, po at 2 hrs by LC-MS/MS analysis; type: ADME, organism-based; set-up: dose 10 mg/kg, route oral; conditions: read-out: Drug uptake
# Procedure, shortened: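 Overnight-fasted male Sprague–Dawley rats (180–220 g) were dosed 10 mg/kg by gastric intubation of a 5 mg/mL suspension in 0.5% methocellulose. Rats were anesthetized with isoflurane, CSF was taken from the cisterna magna, then they were decapitated. Brain compound levels were measured as in the mouse assay. n = 5.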
# Rattus norvegicus [8] = experiment: Antialzheimer activity in Sprague-Dawley rat assessed as amyloid beta 42 level in brain at 10 mg/kg, po at 4 hrs by ELISA relative to control; type: functional; procedure, shortened: as §1
# Rattus norvegicus [9] = experiment: Antialzheimer activity in Sprague-Dawley rat assessed as amyloid beta 42 level in CSF at 10 mg/kg, po at 2 hrs by ELISA relative to control; type: functional; procedure, shortened: as §1
# [10] = Thermodynamic solubility in 0.01N HCl; conditions: read-out: Therm_solubility
compound,measurement,setting,value
COc1nc(Nc2cccc3c2nc(-c2ccc(F)cc2)n3C)ccc1-n1cnc(C)c1,Activity,Rattus norvegicus [1],128%
same,Activity,Rattus norvegicus [2],929%
same,Activity,Mus musculus [3],104%
same,Activity,Mus musculus [4],50%
same,fraction unbound,[5],0.0013
same,"metabolised at 0.25 h, 1 µM",[6],16%
same,Drug metabolism,Liver microsomes,Not Active
same,concentration at 2 h,[7],2500 nM
same,Activity,Rattus norvegicus [8],64%
same,Activity,Rattus norvegicus [9],65%
same,solubility thermodynamic,[10],1170 µg/mL
